Assay [1] deals with K. pneumoniae EN5136 (NDM-1, OXA-1, SHV). The assay can be described thus: MIC / checkerboard assay, K. pneumoniae EN5136. The assay is classed as cell-based. Conditions: carbapenem alone. The method, boiled down:
(§1)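 Carbapenem (meropenem or doripenem) MICs were determined in μg mL−1 against NDM-producing K. pneumoniae and E. coli isolates. Each was tested alone and in the presence of fixed test compound at 16 μg mL−1 (7 μM) or 32 μg mL−1 (14 μM). Fold change is the MIC with compound relative to carbapenem alone.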

Assay [2] deals with K. pneumoniae BAA2146 (NDM-1). Briefly: MIC / checkerboard assay, K. pneumoniae BAA2146. The conditions noted are these: carbapenem alone. In kind it is cell-based. In outline:
as §1

Assay [3] deals with K. pneumoniae R3934 (NDM-1). The assay can be described thus: MIC / checkerboard assay, K. pneumoniae R3934. The assay is classed as cell-based. The conditions noted are these: carbapenem alone. The method, boiled down:
as §1

Assay [4] concerns E. coli EN5141 (NDM-1, OXA-1). Briefly: MIC / checkerboard assay, E. coli EN5141. The assay is classed as cell-based. Conditions: carbapenem alone. In outline: as §1
Assay [5] deals with clinical isolates of NDM producing K. pneumoniae and E. coli. Briefly: Checkerboard assay, summary over NDM-producing isolates. In kind it is cell-based. The conditions noted are these: for fold decrease in the MIC value: with 16 μg mL^−1 VanNHdipi (7 μM); for fold reduction of the MIC value: with 32 μg mL^−1 VanNHdipi (14 μM), all strains. In outline:
as §1

The test system of the next assay is K. pneumoniae R3934. Briefly: Time-kill kinetics of carbapenem combinations. The assay is classed as cell-based. The conditions noted are these: carbapenem alone (meropenem 8 μg mL^−1, doripenem 2 μg mL^−1). In outline: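 K. pneumoniae R3934 (NDM-1) was exposed to meropenem (4 or 8 μg mL−1) or doripenem (0.5 or 1 μg mL−1) with the test compound at 32 μg mL−1. Controls were untreated cultures and carbapenem alone (meropenem 8, doripenem 2 μg mL−1). Viable counts (Log CFU mL−1) were taken at 2, 4, 6 and 24 h; <50 CFU mL−1 was flagged.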

The next assay concerns the target NDM-1 (Klebsiella pneumoniae, UniProt C7C422). Briefly: MBL inhibition, nitrocefin absorbance assay, NDM-1. The assay is classed as biochemical. The method, boiled down:
(§2)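 Absorbance inhibition assay for purified metallo-β-lactamases from a seven-enzyme panel. Nitrocefin served as substrate; enzyme hydrolysis of its β-lactam ring shifts the absorption spectrum, which is monitored by absorbance. IC50 was determined for the test compound.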

A further assay deals with IMP-1 (Serratia marcescens, UniProt P52699). The assay can be described thus: MBL inhibition, nitrocefin absorbance assay, IMP-1. The assay is classed as biochemical. The method, boiled down: as §2
Sequence of IMP-1 (P52699 19-246, looked up, species assumed): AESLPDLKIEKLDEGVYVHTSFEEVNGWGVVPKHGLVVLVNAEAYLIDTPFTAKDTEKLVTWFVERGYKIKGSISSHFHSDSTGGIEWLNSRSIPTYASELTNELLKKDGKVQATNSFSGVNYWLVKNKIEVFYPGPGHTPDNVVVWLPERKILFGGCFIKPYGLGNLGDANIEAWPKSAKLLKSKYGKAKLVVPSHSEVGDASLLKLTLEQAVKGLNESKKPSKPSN
Assay [6] concerns MRSA, methicillin-resistant S. aureus (ATCC 33591). Briefly: MIC determination. The assay is classed as cell-based. Conditions: Staphylococcus aureus, ATCC33591|MRSA.
For assay [7], the system named is vancomycin-resistant strains (VRSA and VRE). Briefly: MIC across the panel of vancomycin-resistant strains. In kind it is cell-based, Staphylococci and Enterococci. The conditions noted are these: Staphylococcus aureus.
Assay [8] concerns MRSA. Briefly: Time-kill kinetics against exponential phase MRSA. The assay is classed as cell-based, S. aureus. Conditions: at MIC (vancomycin: same across concentrations). In outline: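 Exponential-phase MRSA was exposed to the test compound or vancomycin at the MIC and higher multiples. Viable counts (Log CFU mL−1) were followed over time up to 24 h.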
The test system of another assay is MRSA ATCC 33591 biofilms. Briefly: Activity against mature biofilms of MRSA. In kind it is cell-based, S. aureus. The conditions noted are these: 20 μM, 24 h.
Assay [9] has as its system MRSA. Briefly: Antagonization assay with N,N'-diacetyl-L-Lys-D-Ala-D-Ala. The assay is classed as cell-based, S. aureus. The conditions noted are these: Staphylococcus aureus, read-out: MIC in the presence of KAA. The method, boiled down:
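Test compound or vancomycin was pre-incubated with N,N'-diacetyl-L-Lys-D-Ala-D-Ala (KAA) before being added to the MRSA suspension for MIC determination. MIC in the presence of KAA was compared with that without KAA.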

Another assay has as its system B. subtilis. Briefly: MIC determination against B. subtilis. In kind it is cell-based. Conditions: Bacillus subtilis.
For assay [10], the system named is B. subtilis 168. The assay can be described thus: Physiologically effective concentration. The assay is classed as cell-based, Bacillus subtilis. In outline: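 B. subtilis 168 was grown to mid-log phase (OD500 0.35) and then given different concentrations of the test compound or vancomycin. The acute effect on growth was followed by optical density. The PEC is the concentration at which growth continues at a reduced rate, expressed as a multiple of the MIC.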

For assay [11], the system named is B. subtilis 168 newly synthesized cytosolic proteins. Briefly: 2D gel-based proteome analysis with [35S]-methionine pulse labeling. The assay is classed as cell-based, Bacillus subtilis. Conditions: 10 min. In outline:
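B. subtilis 168 cultures grown to OD500 0.35 were exposed for 10 min to the test compound or vancomycin at the physiologically effective concentration. Newly synthesised cytosolic proteins were pulse-labelled with [35S]-methionine, separated by 2D gel electrophoresis and compared with untreated cells by false-colour overlay (treated red, control green). Proteins were identified by LC-MS; regulation factor is the treated/control ratio.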

Assay [12] deals with GFP-MinD in B. subtilis 1981. The assay can be described thus: GFP-MinD localization. In kind it is cell-based, Bacillus subtilis. The conditions noted are these: at PEC (vancomycin 0.4 μM, VanNHdipi 0.16 μM).
The subject of assay [13] is B. subtilis 168. Briefly: Cell wall biosynthesis inhibition assay. Conditions: at PEC (vancomycin 0.4 μM, VanNHdipi 0.16 μM). In kind it is cell-based, Bacillus subtilis.
For assay [14] the following is noted: D-Ala-D-Lac versus D-Ala-D-Ala; cited from earlier work.
Another assay has as its system NDM-1 and VIM-2. The conditions noted are these: cited from earlier work.
In the next assay the test system is VIM-1 and IMP-1. The conditions noted are these: cited from earlier work.

The MIC is the lowest concentration that inhibits growth of the organism. A word on the IC50: it is the concentration needed to halve the response being measured. High values mean a need for much substance, low ones inhibition by little substance.

Each structure is given as a SMILES string. In brackets after ≈: the same amount, converted by molar mass. Several values for one entry are separate records, joined by “and”; a condition that tells them apart may be missing. Identical values can stand only once.

Sequence of NDM-1 (C7C422 29-270, looked up): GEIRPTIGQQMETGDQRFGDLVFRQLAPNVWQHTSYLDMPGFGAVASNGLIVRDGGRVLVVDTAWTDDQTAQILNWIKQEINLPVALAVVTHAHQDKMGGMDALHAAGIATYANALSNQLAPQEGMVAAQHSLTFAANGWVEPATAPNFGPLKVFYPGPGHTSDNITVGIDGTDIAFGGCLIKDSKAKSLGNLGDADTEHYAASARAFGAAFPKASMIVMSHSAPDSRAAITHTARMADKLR

Turning to `C[C@@H](O)[C@H]1C(=O)N2C(C(=O)O)=C(S[C@@H]3CN[C@H](CNS(N)(=O)=O)C3)[C@H](C)[C@H]12` [Doripenem], the MIC of carbapenem was 8 µg/mL in assay [1], 16 µg/mL in assay [2], 16 µg/mL in assay [3] and 8 µg/mL in assay [4]. In assay [5], the MIC lay in the range of 0.06 to 4 µg/mL. The “fold decrease in the MIC value” in [5] (NDM producing K. pneumoniae and E. coli) is listed as 4-16 fold. In addition, in assay [5], the “fold reduction of the MIC value” is on record as 16–32 fold. Moreover, the growth inhibition entry in the assay with K. pneumoniae R3934 is “no growth inhibition”.
As for `C[C@@H](O)[C@H]1C(=O)N2C(C(=O)O)=C(S[C@@H]3CN[C@H](C(=O)N(C)C)C3)[C@H](C)[C@H]12` [Meropenem], the MIC of carbapenem came out at 8 µg/mL in [1], 8 µg/mL in assay [2], 64 µg/mL in [3] and 2 µg/mL in assay [4]. The minimal inhibitory concentration (MIC) in [5] fell in the range of 0.06 to 4 µg/mL. Further, in assay [5] (NDM-1 expressing K. pneumoniae strains), the “fold decrease in the MIC value” is given as 2-8 fold. Moreover, the “fold reduction of the MIC value” in [5] is 16–32 fold. The growth inhibition entry in the assay with K. pneumoniae R3934 is recorded as “did not show any growth inhibition”.
With `c1ccc(CNCc2ccccn2)nc1` [BPYA, bis(pyridin-2-ylmethyl)amine], the concentration for half-maximal inhibition (IC50) against NDM-1 is 1200 nM; against IMP-1 it was > 40000 nM.
With `CN[C@H](CC(C)C)C(=O)N[C@H]1C(=O)N[C@@H](CC(N)=O)C(=O)N[C@H]2C(=O)N[C@H]3C(=O)N[C@H](C(=O)N[C@H](C(=O)O)c4cc(O)cc(O)c4-c4cc3ccc4O)[C@H](O)c3ccc(c(Cl)c3)Oc3cc2cc(c3O[C@@H]2O[C@H](CO)[C@@H](O)[C@H](O)[C@H]2O[C@H]2C[C@](C)(N)[C@H](O)[C@H](C)O2)Oc2ccc(cc2Cl)[C@H]1O` [Vancomycin], the lowest concentration to inhibit growth in assay [6] (MIC) was 0.6 µM (≈ 0.87 µg/mL). The minimal inhibitory concentration (MIC) in [7] is > 346 µM and > 512 µg/mL. Besides, in the assay on MRSA [8], the “time to complete eradication” value was determined as 24 h. Moreover, the “reduction in cell viability within the biofilms” value with MRSA ATCC 33591 biofilms is on record as “minimal activity”. The MIC with MRSA [9] was > 30 µM. Besides, in the assay with B. subtilis, the MIC was 0.2 µM (≈ 0.29 µg/mL). The “PEC as multiple of MIC” value in the assay on B. subtilis 168 [10] (added at OD500 0.35) was found to be 2 × MIC. In addition, in the assay with B. subtilis 168 [10] (added at OD500 0.35 (mid-log phase)), the “physiologically effective concentration (PEC), growth retardation” value was 0.4 μM. For the same molecule, in assay [11] (at PEC (vancomycin 0.4 μM, VanNHdipi 0.16 μM)), the “Regulation factor (treated/control), CysC” value worked out at 2.3 ± 0.1. In [11] (at PEC), the “Regulation factor (treated/control), GsaB” value is on record as 2.8 ± 0.4; the “Regulation factor (treated/control), Hom” value came out at 5.0 ± 3.8; the “Regulation factor (treated/control), LysA” value is given as 2.7 ± 0.3; the “Regulation factor (treated/control), MtnE” value is recorded as 2.4 ± 0.3. In assay [11] (at PEC), the “Regulation factor (treated/control), MurF” value is listed as 4.1 ± 1.6; the “Regulation factor (treated/control), NfrA” value is given as 3.3 ± 0.2; the “Regulation factor (treated/control), RpsB” value turned out to be 2.7 ± 0.3; the “Regulation factor (treated/control), SdhA” value is 3.3 ± 1. Also, in assay [11] (at PEC), the “Regulation factor (treated/control), ThiG” value was 2.5 ± 0.1; the “Regulation factor (treated/control), Udk” value was determined as 3.1 ± 0.5; the “Regulation factor (treated/control), YceC” value turned out to be 3.7 ± 0.9; the “Regulation factor (treated/control), YoxD” value was determined as 2.9 ± 0.1. In addition, in assay [11] (at PEC), the “Regulation factor (treated/control), YpuA” value came to 4.4 ± 0.3; the “Regulation factor (treated/control), YqiG” value is reported as 5.2 ± 1.3; the “Regulation factor (treated/control), YtrB” value worked out at 4.8 ± 0.5; the “Regulation factor (treated/control), YtrE.2” value is on record as 18.2 ± 8.98. For the same molecule, the MinD delocalization entry in [12] is “did not elicit any MinD protein delocalization”. In addition, in the assay on B. subtilis 168 [13], the “inhibition of cell wall biosynthesis (bubbles on cell surface)” value is recorded as “Bubble-like formations were observed”. Further, in [14], the “fold reduction in binding affinity” value is 1000 fold.
Take `O=C(O)c1ncsc1NS(=O)(=O)c1cccnc1` [ANT431]: the inhibitory activity result with NDM-1 and VIM-2 is given as “sub-micromolar”. Further, the “fold less active than against NDM-1 and VIM-2” value in the assay on VIM-1 and IMP-1 is “at least 20 fold”.
